How the values were obtained:
[1] = biological target: T1, Amine oxidase [flavin-containing] B (Bos taurus, UniProt P56560); assay: Ratio of catalytic constant and Michaelis-Menten constant for MAO-B.; conditions: cattle
T1 sequence (P56560 whole entry): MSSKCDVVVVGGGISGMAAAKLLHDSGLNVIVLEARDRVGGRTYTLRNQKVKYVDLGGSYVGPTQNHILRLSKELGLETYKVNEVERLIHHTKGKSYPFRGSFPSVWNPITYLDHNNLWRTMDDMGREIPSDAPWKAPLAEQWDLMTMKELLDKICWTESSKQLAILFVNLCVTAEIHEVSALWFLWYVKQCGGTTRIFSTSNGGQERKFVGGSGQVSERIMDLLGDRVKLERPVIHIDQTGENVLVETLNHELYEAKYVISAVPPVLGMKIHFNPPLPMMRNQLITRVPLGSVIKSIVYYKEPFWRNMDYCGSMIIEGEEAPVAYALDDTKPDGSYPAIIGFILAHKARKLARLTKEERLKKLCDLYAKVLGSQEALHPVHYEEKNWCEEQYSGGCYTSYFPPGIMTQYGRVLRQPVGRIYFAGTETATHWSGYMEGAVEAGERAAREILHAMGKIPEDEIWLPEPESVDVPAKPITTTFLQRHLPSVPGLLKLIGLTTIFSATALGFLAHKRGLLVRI
In short: (§1)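 MAO-B at 0.08 μM final; activity was calibrated with MPTP at 30 °C and the preparation was stored at –15 °C. Substrate range 100–2000 μM in 100 mM sodium phosphate pH 7.4, with spectrophotometric initial oxidation rates. KM and kcat derived from double-reciprocal plots, and kcat/KM calculated from them.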

[2] = biological target: T1, Amine oxidase [flavin-containing] B; assay: Kinetic value evaluated as catalyzed oxidation rate (kcat).; conditions: cattle
In short: (§2)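 kcat from initial oxidation rates, read by spectrophotometer, with test compounds at 100–2000 μM final in 100 mM sodium phosphate pH 7.4, using 0.16 μM MAO-A or 0.08 μM MAO-B. kcat and KM came from double-reciprocal plots. Repeat determinations were made on selected substrates at different times.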

[3] = biological target: T2, Amine oxidase [flavin-containing] A (Homo sapiens, UniProt P21397); assay: Kinetic value evaluated as catalyzed oxidation (kcat).; in short: as §2
T2 sequence (P21397 whole entry): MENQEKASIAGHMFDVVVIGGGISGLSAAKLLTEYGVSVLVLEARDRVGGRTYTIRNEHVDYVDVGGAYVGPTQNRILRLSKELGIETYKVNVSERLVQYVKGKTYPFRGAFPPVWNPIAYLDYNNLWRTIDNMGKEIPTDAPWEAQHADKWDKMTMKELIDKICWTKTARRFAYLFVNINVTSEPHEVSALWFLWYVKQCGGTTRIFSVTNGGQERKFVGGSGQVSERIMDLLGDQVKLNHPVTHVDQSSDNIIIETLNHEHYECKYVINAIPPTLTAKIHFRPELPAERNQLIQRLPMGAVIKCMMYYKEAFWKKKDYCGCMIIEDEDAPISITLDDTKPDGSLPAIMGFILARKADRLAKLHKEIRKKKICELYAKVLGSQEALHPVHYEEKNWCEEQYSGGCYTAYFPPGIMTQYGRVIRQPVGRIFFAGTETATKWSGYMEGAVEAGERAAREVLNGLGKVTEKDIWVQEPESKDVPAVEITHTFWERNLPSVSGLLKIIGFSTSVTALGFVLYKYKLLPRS

[4] = biological target: T2, Amine oxidase [flavin-containing] A; assay: Michaelis-Menten constant for Monoamine oxidase A-catalyzed oxidation (KM).
In short: (§3)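 MAO-A at 0.16 μM final, raised to 0.32 μM for one slowly oxidized substrate. The MAO-A preparation was diluted with 3 volumes of phosphate buffer just before use, and its activity was re-checked bimonthly with kynuramine at 30 °C. Substrates at 100–2000 μM in 100 mM sodium phosphate pH 7.4; initial rates by spectrophotometry. kcat and KM from double-reciprocal plots; kcat/KM as their ratio.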

[5] = biological target: T1, Amine oxidase [flavin-containing] B; assay: (§4) Michaelis-Menten constant for Monoamine oxidase B catalyzed oxidation (KM).; conditions: cattle; in short: as §1
[6] = biological target: T2, Amine oxidase [flavin-containing] A; assay: Ratio of catalytic constant and Michaelis-Menten constant for MAO-A.; in short: as §3
[7] = biological target: T3, Monoamine oxidase B (amine oxidase [flavin-containing] B) (Bos taurus, UniProt P56560); assay: as §4; conditions: cattle; in short: as §1
T3 sequence (P56560 whole entry): T1 sequence (P56560 whole entry)

[8] = biological target: T4, Monoamine oxidase A (amine oxidase [flavin-containing] A) (Homo sapiens, UniProt P21397); assay: Michaelis-Menten constant for Monoamine oxidase A catalyzed oxidation (Km)
T4 sequence (P21397 whole entry): T2 sequence (P21397 whole entry)
In short: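 MAO-A preparation, viscous, diluted with 3 volumes of phosphate buffer just before use; activity standardised with kynuramine at 30 °C. Substrates as oxalate salts at 100–2000 μM final in 100 mM sodium phosphate, pH 7.4, with 0.16 μM MAO-A. Initial oxidation rates were followed spectrophotometrically, and Km came from double-reciprocal plots.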

Row | k cat/Km [1] [M⁻¹ s⁻¹] | k cat [2] [s⁻¹] | k cat [3] [s⁻¹] | Km [4] [µM] | Km [5] [µM] | k cat/Km [6] [M⁻¹ s⁻¹] | Compound | Km [7] [µM] | Km [8] [µM]
1 | 6050 | 1.72 | 2.88 | 101 | 284 | 28500 | CN1CC=C(Oc2ccc(-c3ccccc3)cc2)CC1 |  | 
2 | 69180 | 4.02 | 2.17 | 55 | 58 | 39320 | CN1CC=C(Oc2ccccc2)CC1 |  | 

Row | Compound | k cat/Km [1] [M⁻¹ s⁻¹] | k cat [2] [s⁻¹] | k cat [3] [s⁻¹] | Km [4] [µM] | Km [5] [µM] | k cat/Km [6] [M⁻¹ s⁻¹] | Km [7] [µM] | Km [8] [µM]
3 | CN1CC=C(c2ccccc2)CC1 | 23850 | 4.55 | 0.517 |  |  | 783 | 191 | 654
